In assay [1] the test system is Mycobacterium tuberculosis. Put plainly: Antitubercular activity against Mycobacterium tuberculosis H37Ra after 4 days by microplate alamar blue assay. In kind it is functional. To be noted: 96 h. In a few lines: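 Mycobacterium tuberculosis H37Ra tested by Microplate Alamar Blue Assay, reporting minimum inhibitory concentration (MIC). Rifampicin, kanamycin and isoniazid were the positive controls.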
(In general: The colour change of resazurin is a common sign of viable cells or microbes.)

In another assay the test system is Plasmodium falciparum. In words: Antimalarial activity against multidrug-resistant Plasmodium falciparum K1 after 42 hrs by [3H]hypoxanthine uptake. In kind it is functional, organism-based. The gist of the method:
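Plasmodium falciparum K1 (multidrug-resistant) was kept in continuous culture. In vitro activity was quantified with a microculture radioisotope technique.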

The subject of the next assay is Candida albicans. In words: Antifungal activity against Candida albicans ATCC 90028 by XTT assay. Type of assay: functional, organism-based. In a few lines: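 Candida albicans ATCC 90028 tested by a tetrazolium/formazan colorimetric method, with IC50 as the read-out. Amphotericin B served as the positive control and DMSO as the negative control.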
(In general: Tetrazolium assays rely on reduction of a dye to a coloured formazan, in cell work by metabolically active cells.)

Data on six compounds can be found in ChEMBL document CHEMBL1158829, “Oxygenated pimarane diterpenes from Kaempferia marginata” (J Nat Prod, 2005).

Molecules are shown by their SMILES. In brackets after ≈: the same amount, converted by molar mass.

In the case of `C=C[C@]1(C)C=C2[C@H](O)C[C@H]3C(C)(C)CC[C@H](O)[C@]3(C)[C@H]2[C@H](O)C1`, the minimal inhibitory concentration (MIC) – broadly, the lowest concentration that inhibits growth of the organism – in assay [1] was > 100 µg/mL. As for `C=C[C@]1(C)C=C2CC[C@H]3C(C)(C)CC[C@H](O)[C@]3(C)[C@H]2[C@H](O)C1`, in the assay with Plasmodium falciparum, the IC50 (in general, the midpoint of a concentration-inhibition curve) is 3.2 µg/mL (≈ 10.5 µM). As for `C=C[C@]1(C)C=C2CC[C@]3(C)[C@](C)(CCC[C@]3(C)O)[C@@]2(C)CC1`, the MIC in assay [1] is 25 µg/mL (≈ 82.6 µM).

As to `C=C[C@]1(C)C=C2C(=O)C[C@H]3C(C)(C)C[C@H](O)[C@H](O)[C@]3(C)[C@H]2CC1`, the MIC in assay [1] was > 100 µg/mL. For `C=C[C@]1(C)C=C2CC[C@]3(C)[C@](C)(CC[C@H](C(C)=O)[C@]3(C)O)[C@@]2(C)CC1`, inhibition of growth in assay [1] (MIC) required 50 µg/mL (≈ 145 µM).

Turning to `C=C[C@]1(C)C=C2CC[C@H]3C(C)(C)C[C@H](O)[C@H](O)[C@]3(C)[C@H]2[C@H](O)C1`, the results for the IC50 with Plasmodium falciparum and in the assay on Candida albicans were 8.8 µg/mL (≈ 27.5 µM) and 17.5 µg/mL (≈ 54.6 µM), respectively. The MIC in assay [1] was > 100 µg/mL.
